The list is not random: actives were taken first. Their share in the collection is about 1.7%.
Rce1 inhib – yeast Rce1p protease inhibitors, primary screen, biochemical, fluorescence, cell-free homogeneous | CAAX prenyl protease 2 (Saccharomyces cerevisiae (strain ATCC 204508 / S288c)), Q03530 | yeast membranes, quenched prenylated peptide cleavage fluorescence | calls only | hit rate 0.27% among 290,000 | AID 2563, 2010;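 active = fall in fluorescence gain of 50% or more versus controls, with final raw signal at or below 3038400; inconclusive = same 50% fall but final raw signal above 3038400; inactive = fall in fluorescence gain under 50%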;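 note: plate controls were neutral control wells for no effect and wells lacking membranes for full effect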
Target sequence (Q03530 whole entry, looked up): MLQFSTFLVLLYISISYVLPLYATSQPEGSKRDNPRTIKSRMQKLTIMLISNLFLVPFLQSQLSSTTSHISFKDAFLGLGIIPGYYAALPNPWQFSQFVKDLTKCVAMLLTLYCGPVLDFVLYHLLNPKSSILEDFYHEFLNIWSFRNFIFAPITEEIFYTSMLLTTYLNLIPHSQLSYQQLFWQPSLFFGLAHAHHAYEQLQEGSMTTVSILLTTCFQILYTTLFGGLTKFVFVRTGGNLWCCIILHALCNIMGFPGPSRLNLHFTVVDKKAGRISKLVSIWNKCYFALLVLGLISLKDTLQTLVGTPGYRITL
AI-2 QS mod – Vibrio harveyi AI-2 quorum sensing modulators, primary screen, JMH597 strain, luminescence/OD600 ratio. Vibrio harveyi JMH597 AI-2 luminescence/OD600 ratio, 9 h; hits give low values; strain lacks LuxN and CqsS sensors; 0 = neutral-control median. activity change, % at 7.5 µM. hit rate 0.4% among 300,000. AID 2094, 2009; in the data active = activity change below about -75%, passing the limit was not always enough; inconclusive = no clear call, values can overlap the other calls;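 note: luminescence divided by OD600 gain over 9 h not by final OD600 alone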
CAL PDZ FP-1 – untagged CAL PDZ binding inhibitors, primary screen, biochemical, fluorescence polarization, HTS. purified CAL PDZ, TMR-peptide fluorescence polarization, 1 h. inhibition, % at 24.9 µM. hit rate 0.92% among 300,000. AID 602252, 2012;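 active = mean inhibition of at least 30% with at least half of replicates also reaching 30%; inconclusive = no clear call, values can overlap the other calls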;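 note: 0% = DMSO neutral control and 100% = excess unlabeled competitor peptide PRC23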
ARNT TACC3 PPI – disruptors of ARNT/TACC3 protein interaction, primary screen, biochemical, AlphaScreen, single concentration; AlphaScreen His-ARNT PAS-B/GST-TACC3 binding, luminescence; TACC3 fragment carries E629A point mutation; inhibition, % at 9.99 µM; hit rate 0.66% among 390,000; AID 623870, 2012;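 active = mean inhibition of replicates at least 50% and at least half of replicates each reaching 50%; inconclusive = half or more replicates reach 50% but mean below 50%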;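 note: 0% = complete ARNT plus TACC3 wells and 100% = ARNT alone without TACC3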
CAL PDZ FP-2 – CAL PDZ peptide-binding inhibitors, primary screen, biochemical, fluorescence polarization, Cer-tagged CAL PDZ, HTS. purified CAL PDZ, TMR-peptide fluorescence polarization, 1 h. Golgi-associated PDZ and coiled-coil motif-containing protein (Homo sapiens), Q9HD26. inhibition, % at 20 µM. AID 504414, 2011. hit rate 0.02% among 330,000;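 active = highest replicate inhibition of at least 40%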;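 note: plate controls were DMSO neutral control wells for no effect and unlabeled competitor peptide control wells for full effect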
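System: purified tagged CAL PDZ domain construct (CerCALP). Schedule: 1 h incubation at room temperature before polarization reading. Medium: 25 mM sodium phosphate pH 7.4, 150 mM NaCl, TCEP, IgG, Thesit. Read-out: percent inhibition from loss of millipolarization. Measured by: FP readout, S and P plane fluorescence. Probe or stimulus: fluorescent TMR peptide probe.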
The depositor's hits bear a star; i = inactive; ? = inconclusive; . = no result shown; + = active, no number.

SMILES	Rce1 inhib	AI-2 QS mod	CAL PDZ FP-1	ARNT TACC3 PPI	CAL PDZ FP-2
COc1ccccc1Nc1ncc(C(=O)N2CCC(C(N)=O)CC2)c2ccccc12	.	.	-24.8	-16.1	.
C[c-]1[c-](C)[c-](C)[c-](C)[c-]1C.[Fe].c1cc2nccc(N3CCCC3)[c-]2c1 (centres undefined)	i	32.3	2.5	62.4*	0.2
O=C(COc1ccc(Br)cc1F)Nc1nnc(C2CC2)s1	.	.	-4.0	-5.3	0.3
c1cc2c(cc1-n1cnnn1)OCO2	i	14.9	-2.6	-1.1	-2.8
COc1cccc(OCC(=O)Nc2ccc(OC)c(OC)c2)c1	i	-0.7	1.1	.	-2.5
CO[C@H]1CN(C)C(=O)c2cc(NS(=O)(=O)c3cn(C)cn3)ccc2OC[C@@H](C)N(CCC(F)(F)F)C[C@@H]1C	.	.	.	-3.3	.
O=C(NN1CCOCC1)c1cc(-c2ccc(Br)cc2)nc2ccccc12	i	14.6	59.0*	-6.3	-0.3
CC(C)c1ccc(C2OCC(C)([N+](=O)[O-])CO2)cc1 (centres undefined)	.	.	90.6*	-1.9	19.5
O=C(Nc1cccc(N2C(=O)C=CC2=O)c1)c1cccs1	i	?	-3.3	-4.2	-1.1
CC1CC(C)(C)NC(=S)N1CCC(=O)NCc1ccc(F)cc1 (centres undefined)	i	-10.5	-2.5	.	0.8
O=C(Cc1nc(-c2ccc(Br)s2)cs1)NCCN1CCOCC1	i	1.0	-7.8	1.4	.
C(=N\Nc1nc2ccccc2[nH]1)/c1cccc2cccnc12	i	26.3	.	60.7*	-2.2
Cc1ccnc(NC(=O)CNC(=O)c2ccc(Br)o2)c1	i	-85.3*	-0.2	1.6	-1.0
COc1cc2c(cc1OC)-c1cc(Nc3ccccc3)nc(=O)n1CC2	i	6.1	.	25.8	-2.6
CCN(CC)CCn1c2ccccc2c2cnc(N=CN(C)C)c(C#N)c21	+	21.9	-4.1	5.4	0.2
CCOC(=O)c1ccc(NC(=S)NNC(=O)c2cc(-c3cccnc3)nc3ccccc23)cc1	i	30.4	48.9*	10.0	-1.6
CCC(CC)c1nnc(NC(=O)CCc2ccccc2)s1	i	15.2	2.3	-1.2	-0.6
CN1CCN(C(=O)c2ccc(-c3nn(C)c(=O)c4ccccc34)cc2)CC1	i	16.7	.	-7.6	-1.1
O=C(COc1ccccc1)Nc1ccc(S(=O)(=O)N2CCCCCC2)cc1	i	?	-1.6	-4.5	9.3
C=CCc1ccc(OCCn2nnc3ccccc32)c(OC)c1	i	-0.9	94.9*	-6.6	-2.5
Cn1cccc1-c1cc(C(=O)O)[nH]n1	i	11.3	41.0*	-2.0	-0.3
Cc1ccc(S(=O)(=O)NCC(=O)OCC(=O)NC(=O)NC2CCCC2)cc1	i	8.1	72.5*	-2.7	0.8
O=C(Nc1ccsc1C(=O)O)c1ccc(Cl)cc1	i	24.2	-5.9	+	-0.9
O=S(=O)(/N=C(/c1ccccc1)N1CCOCC1)c1ccc(Br)cc1	i	-10.1	37.0*	-3.3	-1.8
C/C(=N\NC(=O)Cc1cc(=O)[nH][nH]1)c1cccc([N+](=O)[O-])c1	i	9.2	-6.7	3.8	-1.5
SMILES	Rce1 inhib	AI-2 QS mod	CAL PDZ FP-1	ARNT TACC3 PPI	CAL PDZ FP-2
COc1ccc(C(CNC(=O)c2ccc(NS(=O)(=O)c3ccc(F)c(C)c3)cc2)N2CCCC2)cc1 (centres undefined)	.	.	55.4*	3.0	-2.7
CC(C)CSc1nnc(N)s1	i	2.0	57.5*	-5.7	-0.6
CC1CCCCC12NC(=O)N(CC(=O)OCc1cccc(F)c1)C2=O (centres undefined)	.	.	55.9*	-29.5	-0.4
Cc1ccc(NC(=O)OCc2cc(-c3ccccc3)on2)cc1	i	-24.4	1.7	22.6	-0.2
Cc1n[nH]c(=O)nc1N/N=C/c1ccco1	i	-0.8	-5.1	53.0*	-2.8
Cc1sc(NC(=O)Cn2nc(C(F)(F)F)cc2C)c(C(=O)OC(C)C)c1C	i	17.4	-0.6	-5.9	0.5
Cc1ccc(-c2nc3cnccn3c2Nc2ccc3c(c2)OCO3)o1	i	23.1	.	1.9	1.6
Cc1ccc2nc(COC(=O)c3ccc(Cl)nc3)cc(=O)n2c1	.	.	45.7*	0.0	-0.1
COc1ccc(C)cc1NC(=O)Cn1c(=O)oc2ccccc21	i	17.7	56.1*	-6.9	-0.8
CCc1cc2c(SCC(=O)c3cccs3)ncnc2s1	i	20.5	-0.4	-4.2	-3.4
O=C1CCCC(=O)C1=Cc1c[nH]c2ccccc12	i	14.0	70.1*	-4.0	-0.7
CCCCNS(=O)(=O)c1ccc(NC(=O)Cc2ccc(OC)cc2)cc1	i	-96.2*	.	-2.3	-1.7
COc1ccc(C(=O)NC(=S)NCc2ccc(-c3nc4ccccc4o3)cc2)cc1OC	i	32.5	-4.3	0.2	-1.6
Cc1ccc(C(=O)N/C(=C\c2ccc(-c3ccccc3[N+](=O)[O-])o2)C(=O)NCCN(C)C)cc1	i	7.7	.	21.5*	2.0
O=C(CC(c1ccccc1)C1CCCCC1=O)c1ccccc1 (centres undefined)	.	.	32.3*	-6.2	0.0
C[C@@H]1CN([C@H](C)CO)C(=O)c2cc(C#CC(C)(C)O)cnc2O[C@H]1CN(C)Cc1cccc(C(=O)O)c1	.	.	.	-2.6	.
O=C(c1ccccc1)C1N=NCC1c1ccc(Cl)cc1 (centres undefined)	.	.	174.1*	-2.1	-0.8
O=C(NC1CCCCC1)C12CC3CC(C1)CC(n1cncn1)(C3)C2	i	10.0	-4.1	-6.8	-1.0
CC1CCCN(C(=S)Nc2ccc(Nc3ccccc3)cc2)C1 (centres undefined)	i	2.2	2.2	10.9	-0.6
O=C(/C=C/c1ccc(Br)cc1)NC(=S)NNC(=O)c1ccco1	i	-100.0*	0.8	-0.5	-2.4
O=C1C=CC(=O)N1c1cccc(-c2ccccc2)c1	i	-212.3*	-2.7	-6.2	1.6
COc1cc(/C=N/N2C(=O)CSC2=S)cc(Br)c1O	.	.	53.3*	20.5	-8.6
NCCCCCCNC(=O)[C@@H]1C[C@@H]2C(=O)NCC(=O)N2[C@@H]1c1ccc(O)cc1	.	.	.	2.0	.
Cc1ccc(Cl)cc1NC(=O)C[n+]1ccc(Cc2ccc([N+](=O)[O-])cc2)cc1	i	16.8	-2.5	50.9*	-1.0
COc1ccc(CN2[C@@H](CC(C)=O)c3ccc(/C=C/C(C)=O)cc3S2(=O)=O)cc1	i	44.9	-1.2	0.9	-0.3
Fc1ccc(CN2CCC(Cc3ccccc3)CC2)cc1F	i	24.4	-3.8	34.7	0.2

Screening results: PubChem BioAssay, Broad Institute
